Test [1] in a line: TAOC, total antioxidant capacity. The conditions noted are these: read-out: TAOC EC50; concentration that results in an absorbance of 0.500. The method in brief: (§1)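 Cell-free antioxidant assays, with Trolox and ascorbic acid as positive controls. Results are expressed as […] or as Trolox equivalents.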
The subject of test [2] is RAW 264.7 mouse macrophage cell line. The format is cell-based. The conditions noted are these: RAW264.7, 24 h, read-out: NO Production Inhibition (IC50). The method, boiled down: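 NO production inhibition is measured in RAW 264.7 macrophages, with dexamethasone as positive control and the value given as IC50.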
Test [3] has as its system MDA-MB-231S triple-negative breast cancer cell line. Description: MTT antiproliferative assay, MDA-MB-231S. The format is cell-based. The conditions noted are these: 48 h, read-out: IC50, antiproliferative effect. The method in brief:
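Antiproliferative test on MDA-MB-231S cells with DMSO as negative (vehicle) control and doxorubicin as positive control. Activity is reported as IC50.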

A short description of test [4]: ORAC, oxygen radical absorbance capacity. The note with it: trolox equivalent. The method, boiled down: as §1
Test [5] can be described thus: HORAC, hydroxyl radical absorbance capacity. The conditions noted are these: trolox equivalent. The method in brief:
as §1

Molecules are shown by their SMILES.

What is called EC50 is the concentration that produces a half-maximal response. Regarding `O=C1O[C@H]([C@@H](O)CO)C(O)=C1O` [ascorbic acid], the EC50 in test [1] turned out to be 244 µM.

As a reminder, the IC50 is the concentration that inhibits the measured activity by half. For `C[C@@H]1C[C@H]2[C@@H]3CCC4=CC(=O)C=C[C@]4(C)[C@@]3(F)[C@@H](O)C[C@]2(C)[C@@]1(O)C(=O)CO` [dexametasone, Dexamethasone], the IC50 in test [2] was found to be 16.1 ± 1.02 µM.

`COc1cccc2c1C(=O)c1c(O)c3c(c(O)c1C2=O)C[C@@](O)(C(=O)CO)C[C@@H]3O[C@H]1C[C@H](N)[C@H](O)[C@H](C)O1` [doxorubicin]: in test [3], the 50% inhibitory concentration (IC50) was found to be 70 ± 10 nM.

As to `Cc1c(C)c2c(c(C)c1O)CCC(C)(C(=O)O)O2` (stereo not drawn) [trolox], the “ORAC (TE)” value in test [4] is 1 TE. The “HORAC (TE)” value in test [5] was found to be 1 TE. Further, in test [1], the EC50 is 143 µM.
